Consider 14 compounds from paper PMC6448791 (Journal of natural products, 2017).

Several values for one entry are separate records, joined by “and”; a condition that tells them apart may be missing. Equal values may be shown once. Read-outs that look alike come from different tables or passages of the source.

In series [1] the test system is rabbit erythrocytes. Kind of series: Hemolytic assay. To be noted: for HD50 (concentration inducing 50% of erythrocyte hemolysis): 37 °C, 60 min, PBS pH 7.4; for fold lower hemolytic toxicity than 1: HD50 relative to compound 1, rabbit erythrocytes. Format: cell-based.
The subject of series [2] is BGC-823 (gastric carcinoma). Kind of series: MTT cytotoxicity assay, BGC-823. In kind it is cell-based, human. The essentials: (§1)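 Cells kept in RPMI-1640 with 10% FBS, penicillin and streptomycin at 37 °C under 5% CO2. Seeded at 5 × 10^4 cells/mL and pre-incubated 24 h. Exposed to test compound at preset concentrations for 48 h. MTT (0.5 mg/mL) added for 4 h, formazan dissolved in DMSO, A490 read. Inhibition % = (ODc − ODt)/ODc × 100. Cisplatin as positive control.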
In general terms: Tetrazolium dyes change colour on reduction, which living cells bring about.

The subject of series [3] is SMMC-771 (hepatocellular carcinoma). Kind of series: MTT cytotoxicity assay, SMMC-7721. Format: cell-based, human. The essentials:
as §1

Series [4] deals with erythrocytes. To be noted: cited from earlier work.
The subject of series [5] is PARP, pro-caspase-3, pro-caspase-9, pro-caspase-8. Kind of series: Western blot of apoptosis-related proteins. Format: cell-based. The gist of the method:
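A549 cells treated with test compound for 24 h beside untreated control. Lysed in 100 mM Tris-Cl pH 6.8, 4% SDS, 20% glycerol, 200 mM β-mercaptoethanol, 1 mM PMSF plus aprotinin, then spun 12000g for 15 min at 4 °C. Protein measured by BCA, run on 10–15% SDS-PAGE and moved to PVDF. Primary antibodies overnight at 4 °C, HRP secondary, ECL detection; lamin A probed.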

Series [6] relates to all five tested human cancer cell lines. Kind of series: SRB cytotoxicity, all five tested human cancer cell lines. To be noted: read-out: IC50 against all five tested human cancer cell lines. In kind it is cell-based. The essentials: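 ATCC-sourced lines grown in RPMI-1640 with 10% FBS at 37 °C, 5% CO2. Seeded at 3–5 × 10^3 cells/well in medium already containing graded test compound, then 72 h exposure. Fixed with cold 50% TCA for 30 min, stained with 0.04% SRB for 30 min, bound dye taken up in 10 mM Tris base, A515 read.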

For series [7], the system named is A549 human lung cancer cell line. Kind of series: SRB cytotoxicity assay, A549. In kind it is cell-based. A general note: In SRB staining, fixed cells bind dye roughly in proportion to their protein.
Setting [8] is: Homo sapiens, BGC-823, read-out: IC50 BGC-823.
Setting [9] is: Homo sapiens, SMMC-7721, read-out: IC50 SMMC-771.
[10] abbreviates: 24 h treatment, compared to controls.
Where [11] appears, read: as the concentration of 14 increased.

In the case of `CC1(C)CC[C@]2(C(=O)NCCCCCC(=O)O)CC[C@]3(C)C(=CC[C@@H]4[C@@]5(C)CC[C@H](O)[C@@](C)(CO)[C@@H]5CC[C@]43C)[C@@H]2C1` [compound 18, 3β,23-Dihydroxyolean-12-en-28-(6-aminocaproic acid)oic acid amide], the “HD50 (concentration inducing 50% of erythrocyte hemolysis)” value in series [1] (rabbit erythrocytes) was over 500 µM.

As to `CC1(C)CC[C@]2(C(=O)NCC(=O)O)CC[C@]3(C)C(=CC[C@@H]4[C@@]5(C)CC[C@H](O)[C@@](C)(CO)[C@@H]5CC[C@]43C)[C@@H]2C1` [compound 16, 3β,23-Dihydroxyolean-12-en-28-(glycine)oic acid amide], in series [1] (rabbit erythrocytes), the “HD50 (concentration inducing 50% of erythrocyte hemolysis)” value is over 500 µM.

In the case of `CC1(C)CC[C@]2(C(=O)NCCCC(=O)O)CC[C@]3(C)C(=CC[C@@H]4[C@@]5(C)CC[C@H](O)[C@@](C)(CO)[C@@H]5CC[C@]43C)[C@@H]2C1` [compound 17, 3β,23-Dihydroxyolean-12-en-28-(4-aminobutanoic acid)oic acid amide], the “HD50 (concentration inducing 50% of erythrocyte hemolysis)” value in series [1] (rabbit erythrocytes) is over 500 µM.

Take `CCOC(=O)CNC(=O)[C@]12CCC(C)(C)C[C@H]1C1=CC[C@@H]3[C@@]4(C)CC[C@H](OC(C)=O)[C@@](C)(COC(C)=O)[C@@H]4CC[C@@]3(C)[C@]1(C)CC2` [compound 13, 3β,23-Diacetoxyolean-12-en-N-[glycineethyl ester]-28-formamide]: the “HD50 (concentration inducing 50% of erythrocyte hemolysis)” value in series [1] (rabbit erythrocytes) is over 500 µM.

Turning to `C[C@@H]1O[C@@H](O[C@H]2[C@H](O[C@H]3CC[C@@]4(C)[C@@H](CC[C@]5(C)[C@@H]4C[C@H](O)[C@]46OC(=O)[C@@]7(CCC(C)(C)C[C@H]74)CC[C@]65C)[C@]3(C)CO)OC[C@H](O[C@@H]3O[C@H](CO)[C@@H](O)[C@H](O)[C@H]3O)[C@@H]2O)[C@H](O)[C@H](O)[C@H]1O` [compound 11, 33β,12α,23-Trihydroxyolean-28-oic acid 28,13β-lactone-3-O-α-3L3-rhamnopyranosyl-(1→32)-[β-3D3-glucopyranosyl-(1→34)]-α-3L3-arabinopyranoside], the “fold lower hemolytic toxicity than 1” value in series [1] was about 50 fold. Further, the “HD50 (concentration inducing 50% of erythrocyte hemolysis)” value in series [1] (rabbit erythrocytes) was 308 μM and 290−308 μM and 308 ± 24.2 μM. In addition, the IC50 in series [2] (setting [8]) and in series [3] (setting [9]) was over 10 µM throughout.

Regarding “hederagenin 3-O-α-L-rhamnopyr-anosyl-(1→2)-[β-D-glucopyranosyl-(1→4)]-α-L-arabinopyrano-side [compound 1]”, in series [1] (rabbit erythrocytes), the “HD50 (concentration inducing 50% of erythrocyte hemolysis)” value is 6.3 µM and 6.3 ± 0.58 µM. Further, the “HD50 (hemolytic toxicity)” value in series [4] was 6.3 µM. Further, the IC50 amounted to 7.2 µM in series [2] (read-out: IC50 BGC-823, MTT assay) and 4.4 µM in series [3] (read-out: IC50 SMMC-771, MTT assay).

On to `C[C@@H]1O[C@@H](O[C@H]2[C@H](O[C@H]3CC[C@@]4(C)[C@@H](CC[C@]5(C)[C@@H]4CC(=O)[C@]46OC(=O)[C@@]7(CCC(C)(C)C[C@H]74)CC[C@@]56C)[C@]3(C)CO)OC[C@H](O[C@@H]3O[C@H](CO)[C@@H](O)[C@H](O)[C@H]3O)[C@@H]2O)[C@H](O)[C@H](O)[C@H]1O` [compound 10, 3β,23-Dihydroxy-12-oxo-olean-28-oic acid-28,13β-lactone-3-O-α-L-rhamnopyranosyl-(1→2)-[β-D-glucopyranosyl-(1→4)]-α-L-arabinopyranoside], for which the “fold lower hemolytic toxicity than 1” value in series [1] is recorded as about 50 fold. Also, the “HD50 (concentration inducing 50% of erythrocyte hemolysis)” value in series [1] (rabbit erythrocytes) was 290 μM and 290−308 μM and 290 ± 25.5 μM. The IC50 in series [2] (setting [8]) and in series [3] (setting [9]) was over 10 µM throughout.

On to `CCOC(=O)CCCNC(=O)[C@]12CCC(C)(C)C[C@H]1C1=CC[C@@H]3[C@@]4(C)CC[C@H](OC(C)=O)[C@@](C)(COC(C)=O)[C@@H]4CC[C@@]3(C)[C@]1(C)CC2` [compound 14, 3β,23-Diacetoxyolean-12-en-N-[4-aminobutanoic acid ethyl ester]-28-formamide], for which, in series [1] (rabbit erythrocytes), the “HD50 (concentration inducing 50% of erythrocyte hemolysis)” value is over 500 µM. Moreover, in series [5] (setting [10]), the “expression of pro-caspase-3” value is recorded as “decreased”, the “expression of pro-caspase-8” value was “decreased” and the “expression of pro-caspase-9” value is “decreased”. Further, in series [5] (setting [11]), the “expression of PARP” value is on record as “decreased” and the “expression of cleaved PARP” value is recorded as “increased”. In series [6], the IC50 fell in the range of 2.8 to 8.6 µM.

With `CC(=O)OC[C@@]1(C)[C@@H]2CC[C@]3(C)[C@H](CC=C4[C@@H]5CC(C)(C)CC[C@]5(C(=O)O)CC[C@]43C)[C@@]2(C)CC[C@@H]1OC(C)=O` [compound 12, 3β,23-Diacetoxyolean-12-en-28-oic acid], the “HD50 (concentration inducing 50% of erythrocyte hemolysis)” value in series [1] (rabbit erythrocytes) was over 500 µM.

As to `C[C@@H]1O[C@@H](O[C@H]2[C@H](O[C@H]3CC[C@@]4(C)[C@@H](CC[C@]5(C)[C@@H]4C(=O)C=C4[C@@H]6CC(C)(C)CC[C@]6(C(=O)O)CC[C@]45C)[C@]3(C)CO)OC[C@H](O[C@@H]3O[C@H](CO)[C@@H](O)[C@H](O)[C@H]3O)[C@@H]2O)[C@H](O)[C@H](O)[C@H]1O` [compound 4, 3β,23-Dihydroxy-11-oxo-olean-12-en-28-oic acid-3-O-α-L-rhamnopyranosyl-(1→2)-[β-D-gluco-pyranosyl-(1→4)]-α-L-arabinopyranoside], the “HD50 (concentration inducing 50% of erythrocyte hemolysis)” value in series [1] (rabbit erythrocytes) is 239 µM and 239 ± 22.2 µM. In addition, the IC50 in series [2] (setting [8]) and in series [3] (setting [9]) was over 10 µM each time.

Regarding `C[C@@H]1O[C@@H](O[C@H]2[C@H](O[C@H]3CC[C@@]4(C)[C@@H](CC[C@]5(C)[C@@H]4C(=O)C=C4[C@@H]6CC(C)(C)CC[C@]6(C(=O)NCC(=O)O)CC[C@]45C)[C@]3(C)CO)OC[C@H](O[C@@H]3O[C@H](CO)[C@@H](O)[C@H](O)[C@H]3O)[C@@H]2O)[C@H](O)[C@H](O)[C@H]1O` [compound 7, 3β,23-Dihydroxy-11-oxo-olean-12-en-28-(glycine)oic acid-3-O-α-L-rhamnopyranosyl-(1→2)-[β-D-glucopyranosyl-(1→4)]-α-L-arabinopyranoside], the “HD50 (concentration inducing 50% of erythrocyte hemolysis)” value in series [1] (rabbit erythrocytes) was 290−308 μM and 290 ± 27.0 μM. Also, the 50% inhibitory concentration (IC50) in series [2] (setting [8]) and in series [3] (setting [9]) was over 10 µM throughout.

For the compound `C[C@@H]1O[C@@H](O[C@H]2[C@H](O[C@H]3CC[C@@]4(C)[C@@H](CC[C@]5(C)[C@@H]4CC(=O)[C@@H]4[C@@H]6CC(C)(C)CC[C@]6(C(=O)O)CC[C@]45C)[C@]3(C)CO)OC[C@H](O[C@@H]3O[C@H](CO)[C@@H](O)[C@H](O)[C@H]3O)[C@@H]2O)[C@H](O)[C@H](O)[C@H]1O` [compound 9, 3β,23-Dihydroxy-12-oxo-olean-28-oic acid-3-O-a-L-rhamnopyranosyl-(1→2)-[β-D-glucopyranosyl-(1→4)]-a-L-arabinopyranoside], the “fold lower hemolytic toxicity than 1” value in series [1] was “at least 10 fold”. In series [1] (rabbit erythrocytes), the “HD50 (concentration inducing 50% of erythrocyte hemolysis)” value was 73.1 µM and 73.1 ± 9.0 µM. For the same compound, the IC50 in series [2] (setting [8]) and in series [3] (setting [9]) was over 10 µM throughout.

Take `CC1(C)CC[C@]2(C(=O)O)CC[C@]3(C)C(=CC[C@@H]4[C@@]5(C)CC[C@H](O)[C@@](C)(CO)[C@@H]5CC[C@]43C)[C@@H]2C1` [hederagenin, reference compound]: in series [1] (rabbit erythrocytes), the “hemolytic toxicity (in words)” value was “low hemolytic toxicity” and the “HD50 (concentration inducing 50% of erythrocyte hemolysis)” value is over 200 µM. Moreover, the “cytotoxicity toward A549 cancer cells (in words)” value in series [7] was “inactive”.

`CCOC(=O)CCCCCNC(=O)[C@]12CCC(C)(C)C[C@H]1C1=CC[C@@H]3[C@@]4(C)CC[C@H](OC(C)=O)[C@@](C)(COC(C)=O)[C@@H]4CC[C@@]3(C)[C@]1(C)CC2` [compound 15, 3β,23-Diacetoxyolean-12-en-N-[6-aminocaproic acid ethyl ester]-28-formamide]: the “HD50 (concentration inducing 50% of erythrocyte hemolysis)” value in series [1] (rabbit erythrocytes) was over 500 µM.

Usually IC50 stands for the concentration at which inhibition is half-maximal.
